Laboratory results taken from ChEMBL document CHEMBL4513216, “Probing the Open Global Health Chemical Diversity Library for Multistage-Active Starting Points for Next-Generation Antimalarials” (ACS Infect Dis, 2020).

Assay: Toxicity liver stage against HepG2, at 10uM
Type: cell-based
Design: test concentration 10 uM, cell line HepG2-A16-CD81EGFP
Details: human, HepG2-A16-CD81EGFP cells; read-out: INHIBITION
Procedure, shortened: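 Uninfected HepG2-A16-CD81EGFP cells, 3 × 10^3 per well, 1536-well, plated on prespotted compound at 10 μM final, parasite-free screening media added to match infected plates; puromycin 10 μM positive, DMSO 0.5% negative; run in parallel with 48 h PbLuc assay at 37 °C, 5% CO2; viability by CellTiter-Glo luminescence, normalized to controls.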

Compound	cytotoxicity at 10 µM
COCCN1C[C@H]2CN(C(=O)NCc3ccccc3)CCN2C1=O	2.08%
COCc1cc(C[C@@H]2CC[C@H](O)[C@@H](CNCC(C)C)O2)no1	0.847%
CC(C)(C)n1ncc2c1NC(=O)CSC2c1ccsc1 (stereo not given)	-2.34%
Cc1nn(C)cc1-c1nn2c(C(F)(F)F)nnc2s1	2.48%
CSCCC(Nc1nc(C)cc(C)n1)C(=O)NC1CC1 (stereo not given)	-15.3%
COCCNC(=O)NCCn1nc(C(F)(F)F)n(C)c1=O	-2.06%
CC(C)N1CCc2[nH]nc(C(=O)N3CCCC3C)c2C1 (stereo not given)	-6.25%
Cc1cnc(CNC(=O)C[C@@H]2COC[C@H]3CN(C4CCC4)C[C@@H]23)cn1	-10.6%
O=C1NCCO[C@H]2CN(C(=O)CCc3ccccc3Cl)CC[C@@H]12	1.96%
O=c1ccc2c(n1Cc1ccncc1)CCN(C1CCOC1)CC2 (stereo not given)	-1.31%
COCC1CN(CC2CCOCC2)Cc2cn(CC3CCCC3)nc21 (stereo not given)	5.19%
CNC(=O)[C@@]12CCC3(CCNCC3)[C@@H]1CN(S(C)(=O)=O)C2	-2.86%
CO[C@@H]1CC[C@H]2[C@H]1OCCN2S(=O)(=O)C1CC1	2.6%
COc1cc(C(=O)NCC2CCCO2)nc2c(C)cc(F)cc12 (stereo not given)	1.79%
CC(=O)N1CCn2c(COCc3csc(C)n3)cnc2C1C (stereo not given)	-12.5%
CN(C)[C@@H]1CCN(c2ncccn2)[C@H]1Cc1ccccc1	-9.29%
CC1CCN(C(=O)c2ccn(COc3ccccc3)n2)CC1	-0.107%
Cn1cc(Br)c(C(=O)NCCn2cc(Br)cn2)n1	-13.3%
COC(=O)c1c(Cl)c(C)nc2onc(C)c12	-0.895%
O=C(O)c1cnc(N2CCCC2)nc1COc1ccccc1	0.924%
COc1ccc(CNC(=O)c2nn(C)c3c2CS(=O)(=O)CC3)cc1OC	8.09%
CC(=O)N1CCOC(c2c(C(=O)NCCN(C)C)sc3ccccc23)C1 (stereo not given)	-1.19%

Compound	cytotoxicity at 10 µM
CC(C)NC(=O)C1CCc2nnc(C(C)(C)C)n21 (stereo not given)	2.74%
CC(C#N)CNC(=O)Nc1ccc(Br)cc1 (stereo not given)	1.44%
CN(CCOc1ccc(F)cc1)S(=O)(=O)N1CCOCC1	7.71%
O=C(NCCN1CCCCCC1=O)Nc1cccnc1-n1cccn1	-1.73%
CCC(NC(=O)c1ccc(COC)o1)c1nc(C(F)(F)F)cs1 (stereo not given)	2.91%
COCC(=O)Nc1nnc2n(Cc3cccc(OC)c3)[nH]c(C)c1-2	-11.7%
CCC(C)NC(=O)CS(=O)(=O)Cc1ccccc1Cl (stereo not given)	3.79%
CN(C)C(=O)CCCn1ccc(NCc2ccc(C#N)cc2)n1	1.92%
NC(=O)CN1CCc2c(Br)ccc(F)c2C1	0.892%
CC(C)Oc1cccc(CN(C)C(=O)Nc2cccn(C)c2=O)c1	-6.13%
COC(=O)CCN(CC1CCCO1)C(=O)CCc1ccc(OC)cc1 (stereo not given)	7.39%
CN(C(=O)c1ccc(NC(=O)c2cc[nH]n2)cc1)C1CCCCC1	-2.98%
CN(C)c1ccc(C(=O)Nc2ccn(CC(N)=O)n2)cn1	-5.75%
O=C(CNC(=O)c1ccccc1I)NCc1ccccc1F	1.16%
O=c1[nH]nc(SCC2CCCO2)n1C1CC1 (stereo not given)	0.0288%
Cc1cc(N2CCc3c(ncn3C)C2)nc(N)n1	-7.93%
Cc1cnc(CN2CCN(C(C)c3nc(C)no3)CC2)cn1 (stereo not given)	1.81%
CCOc1ccc(CC(=O)Nc2cnccc2SCCCO)cc1	7.94%
Cc1cccc(-c2noc(CN3CCn4c(nnc4C4CC4)C3)n2)c1	-9.03%
COc1ccc2c(c1)C(=O)N(C)C1(CCN(CC=C(C)C)CC1)N2	3.31%
N#Cc1cccnc1NCc1ccc(S(=O)(=O)NC2CC2)cc1	6.25%
Cc1n[nH]c(C)c1NC(=O)c1cccc(OCC(F)(F)F)n1	-6.83%

Compound	cytotoxicity at 10 µM
NC(=O)CCN1C(=O)CC(Cc2ccc(F)cc2)C1=O (stereo not given)	-4.89%
CC(CNC(=O)c1c[nH]nn1)Oc1cccc(Br)c1 (stereo not given)	-10.3%
N#CC(NC(=O)CCC(=O)NC1CCCC1)c1ccc(F)cc1F (stereo not given)	6.75%
COc1ccc(S(=O)(=O)C(C)C(=O)NCCOc2cccc(C)c2)cc1 (stereo not given)	-2.24%
CCc1nnsc1C(=O)N1CCN(CC(O)C(C)(C)C)CC1 (stereo not given)	0.542%
O=C(O)c1csc(S(=O)(=O)N2CCCc3cc(OC(F)F)ccc32)c1	-9.69%
Cc1cnn(-c2ccc(C(=O)N3CCN(C)CC3C)cc2)c1 (stereo not given)	5.16%
CCOc1ccc(C(F)(F)F)cc1NC(=O)NCc1noc(C)n1	-5.1%
CCCc1nc(CNC2(c3nccs3)CCCC2)cs1	2.63%
CN(Cc1nnc(-c2cccs2)o1)C(C(N)=O)c1cccc(F)c1 (stereo not given)	13.7%
COC(C)(C)CC(C)NC(=O)Nc1ccccn1 (stereo not given)	8.19%
O=S(=O)(CC1CCCO1)Nc1cc(Cl)ccc1-n1cccn1 (stereo not given)	3.55%
CC(=O)N(C)c1nc(CN2CCOC(Cn3cccn3)C2)cs1 (stereo not given)	-12.8%
CCc1nc2n(n1)CC(NCc1nc(C)ccc1O)CC2 (stereo not given)	-9.96%
CS(=O)(=O)Cc1cccc(C(=O)NCC2Cc3ccccc3O2)c1 (stereo not given)	-16.5%
CC(=O)NCCNC(=O)C(c1ccccc1C)N(C)C (stereo not given)	10.6%
COc1ccc2cc(CN(C)CCN3CCCCC3=O)c(=O)[nH]c2c1	0.363%
NS(=O)(=O)c1ccc(F)c(C(=O)NCCSc2ccccn2)c1	-9.11%
COc1ccc(C(=O)N2C[C@@H](O)[C@H](NCCc3ncccc3C)C2)cc1	-3.71%
COCc1noc(Cn2ccc3ccccc3c2=O)n1	0.761%
Cc1ccc(Oc2ncccc2CNC2CCOCC2)cn1	-3.73%
CC(=O)Nc1ccsc1C(=O)Nc1cnc2n1CCCC2	-4.58%

Compound	cytotoxicity at 10 µM
CCN1CCN(C[C@@H]2CN(c3ncccc3C(F)(F)F)C[C@@H]2CO)CC1	-4.47%
Cc1ccc2nc(C(=O)N3CCNC(=O)C3c3cccc(F)c3)cn2c1 (stereo not given)	-5.66%
Cc1cc(C)c2c(N3CCN(C(=O)N4CCOCC4)CC3)ncnc2n1	-8.29%
O=C(NCc1ccc(F)cc1F)C(c1cccnc1)N1CCOCC1 (stereo not given)	-4.89%
Cc1cccc(CN2CCCC(O)(CNCc3cccc(F)c3)C2=O)c1 (stereo not given)	-12.1%
COCC1CCCCN1C(=O)c1cc(Cn2ccc3ccccc32)[nH]n1 (stereo not given)	-3.54%
CCc1ncc(C(=O)N2CCN(C(=O)COc3ccccc3)CC2)cn1	-12.8%
Cc1cccc2[nH]c(C3CCN(C(=O)c4c[nH]c(=O)[nH]c4=O)CC3)nc12	8.59%
CCCn1cc(C(=O)NCCc2ccc3c(c2)OCO3)c(C)n1	96.3%
CCN1CCN(C(=O)c2cccc(CN3CCOCC3)c2)CC1	7.12%
N#Cc1c(C2CC2)cc(-c2ccc(O)cc2)nc1N	-4.72%
CCc1nc(C)c([C@H]2CN(C)C[C@@H]2C(=O)Nc2ccc(OC)cc2)[nH]1	-6.66%
CCc1nc(C2CCCN2CC(=O)Nc2cc(C)no2)no1 (stereo not given)	-1.68%
CCN1N=C(C(=O)N2CCCC(c3nc(C)c(C)s3)C2)CCC1=O (stereo not given)	1.84%
Cn1ccnc1COc1ccc(CN2CCC(C(N)=O)CC2)cc1	-4.47%
Cc1nc(C)n(CC2CN(c3ncccc3C#N)CCO2)n1 (stereo not given)	-10.1%
CC(=O)NCCNC(=O)c1sc(-c2ccc(Cl)cc2)nc1C	-7.6%
Cc1ccc(N2CCCN(C(=O)CCC3CCCO3)CC2)nn1 (stereo not given)	-16.3%
Cc1nc(C)n(CC2CCCN(Cc3cccnc3)C2)n1 (stereo not given)	-18.7%
c1cc(-c2noc(CN3CCn4c(nnc4C4CC4)C3)n2)cs1	-7.07%
COc1ccc(NC(=O)NCc2ccnc(N(C)C)c2)cn1	-8.6%
Cc1cccc(CNC(=O)N(CCCO)C2CCc3ccccc32)n1 (stereo not given)	-10.5%

Compound	cytotoxicity at 10 µM
CCOCC(O)CN1CCN(C(=O)C2CCC2)CC1 (stereo not given)	-11.8%
O=C(Cc1c[nH]c2ccccc12)N1CCC(Nc2ccccc2)CC1	-12.9%
CCc1nc(CN2CCOC(Cn3nc(C)nc3C)C2)no1 (stereo not given)	-5.38%
O=C(CN1CCCCC1)N1CCC(c2cc(=O)n3c(n2)CCCCC3)C1 (stereo not given)	-32.5%
Cc1cnc(N2CC[C@@H]3CN(Cc4ccncc4)CCO[C@@H]3C2)nc1	3.23%
c1cnc(N2CCO[C@H]3CN(Cc4cc[nH]n4)C[C@H]32)cn1	9.07%
CNC(=O)C1CNCCN1C(=O)c1ccc(C(F)(F)F)nc1C (stereo not given)	-4.7%
O=C(c1cnccn1)N1CCCC2(CCN(Cc3ccsc3)C2)C1 (stereo not given)	-2.27%
CN(C)C(=O)N[C@@H]1CN(Cc2ccc3c(c2)OCO3)[C@@H]2CCCO[C@@H]21	-6.93%
O=C(Nc1cnccn1)[C@H]1COC[C@H]2CN(C3CCCC3)C[C@H]21	-20.4%
Cc1nc(CN2CCOCC23CCN(c2ccc(C#N)cc2)CC3)cs1	-13.8%
CN1CCOCC12CCN(c1ccc(C#N)cc1)CC2	-4.23%
COCCN1CCc2ccc(=O)n(Cc3csc(C)n3)c2CC1	4.68%
Cc1csc(CCNCc2cnc3c(c2)c(C)nn3C)n1	5.76%
CC(C)N(C)Cc1cn2c(n1)CN(Cc1ccsc1)CC2	-16.1%
COCCN1C[C@@H]2CCCO[C@@H]2[C@H](N(C)Cc2ccco2)C1	-0.388%
CN(C)C(=O)NCc1cc2n(n1)CCCN(CC1[C@H]3CNC[C@@H]13)C2 (stereo not given in full)	-5.77%
COC(=O)N1C[C@@H]2CC[C@H]1CN(Cc1cscn1)C2	-9.25%
CNc1nc2cn(CCc3ccc(Cl)cc3)c(=O)c-2c[nH]1	5.2%
Cc1nnsc1CN1C[C@@H]2CC[C@H]1CN(Cc1ccccn1)C2	-3.56%
COc1ccc(OC)c(C2c3c(n[nH]c3C)N=C3COC(=O)C32)c1 (stereo not given)	-11.3%
C=c1occc1=C1NN=C2SC(C#N)C(N)=NN21 (stereo not given)	0.331%
